# Variants at the floor of the assay were thinned out.
# B1: tRNA (parent)
# chain: GUUCCGUUGGCGUAAUGGUAACGCGUCUCCCUCCUAAGGAGAAGACUGCGGGUUCGAGUCCCGUACGGAACG
# Variants of: B1
# Assay: yeast fitness relative to wild type (ratio to wild type); higher = fitter; tRNA-Arg(CCU), competitive growth, 37 C, YPD
# Method in brief: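 Genotype frequency changes were the basis for Darwinian fitness relative to wild type. The frequencies came from 100-nucleotide paired-end sequencing of gene amplicons from the start population and each end population of pooled yeast strains with tRNA-Arg(CCU) gene variants at the native locus. Competition ran in YPD at 37°C for 24 hours in six replicates, genotypes needed ≥ 100 starting reads, and estimates < 0.5 were set to 0.5.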
row,Variant,yeast fitness
1,C5U U7A C34U G56A G67A,≤ 0.5
2,U7C A21C C34A U35G G44C C61G,≤ 0.5
3,U8A C30U A57C,≤ 0.5
4,G18A C29U C30U A57G,≤ 0.5
5,U7A U16C G17A C29U C31A G51U C66G G67U,≤ 0.5
6,G18A A57U G58C,≤ 0.5
7,G10A U32A C49U,0.577
8,C5U C29U G44A,0.868
9,A21G C24U G51C,≤ 0.5
10,U13A C46U U64C A69U,≤ 0.5
11,A15C G56A C61U C66U,≤ 0.5
12,A20G A36U G68C,0.535
13,U53C C61A G68A,0.58
14,C30A A36C C46G,0.532
15,C11U U28A,0.682
16,G12C C34U G44A G52A C55U,≤ 0.5
17,U35A A45C G68U,≤ 0.5
18,C34U A36C A40C C55A C66U,0.526
19,U26C G63A,0.916
20,C29G C55A A69U,≤ 0.5
21,A20G A36C C49G C61G C62G,≤ 0.5
22,C5U C11U G25A A37G C60G,≤ 0.5
23,G12A C33U A36C,0.563
24,G10A C27G U35A A45U G67A,≤ 0.5

row,Variant,yeast fitness
1,C5U U8A C61U,0.548
2,C31U G50A G67A,0.63
3,C22G C24G G50A C66U A69C,≤ 0.5
4,G18A C29U C31A C66U,≤ 0.5
5,G23C C61U A70U,0.6
6,A14G C66A,0.656
7,U2A A15G C24U U54C,0.726
8,U13C G18A A43U,0.627
9,C24G U35A G48C,≤ 0.5
10,C5U A45G C62U,0.994
11,U2C C22G G51C A70G,≤ 0.5
12,C4G A20C U54G,0.529
13,U7C G51C A57U,≤ 0.5
14,C30U C31A,0.754
15,A15G U19C,0.985
16,A43G G58A A65C C66U,≤ 0.5
17,G18A C29U,0.813
18,G6U,0.918
19,A21U A36C,≤ 0.5
20,G10C C27G C30G G48C A65C,≤ 0.5
21,C30U C31G A36C,≤ 0.5
22,U2A U16C C30A G56A G68C,0.541
23,U2A C24G C31U C33G A42C A43U A65U,≤ 0.5
24,U2C G10C A21G,≤ 0.5

row,Variant,yeast fitness
1,U7G C62G,0.603
2,A15G U28G A42U G48A G67A,≤ 0.5
3,G25A C29G U54G C61G,≤ 0.5
4,A37C A43C U59A A69G,≤ 0.5
5,U26A C29U C31U G48A,0.596
6,U13A G48C C55G C66A,0.584
7,C29U U35C A42U C61U C66A,≤ 0.5
8,G17A A45G A65U,0.559
9,U3G C62U,0.873
10,C11G C62A A70C,0.563
11,A14U C61G,≤ 0.5
12,G6C A21G C30G A37U,0.566
13,C22A C60U,0.682
14,C22U A45U G52C A57U,≤ 0.5
15,A14G A45C,0.718
16,C5A C31G A37G A70U,0.532
17,G10A C11A C22U C34G A43C G48C,0.585
18,A14U U19G C30G,≤ 0.5
19,C5A G41A A57C C62A,0.54
20,C4U U19A C30G A36C,0.55
21,C11A C29A,≤ 0.5
22,C4G U8C C24G C30G A43C,≤ 0.5
23,C31U A37U C66U,0.542
24,C5U A14G C29U A37U,≤ 0.5

row,Variant,yeast fitness
1,C31A G67C,0.846
2,A42C A45C G52C,≤ 0.5
3,C22U C24G U35C G56C U64A,≤ 0.5
4,A15G U28C C30U U59A A70C,≤ 0.5
5,U3A U53C,0.668
6,G18A C34U,≤ 0.5
7,C30G A57U,0.609
8,U8C A45C C66U,0.626
9,A20C A43U A69C,0.605
10,C5U G25C A42U,0.639
11,C29G C55G,0.538
12,G12C U19A C27G,0.692
13,G12A U54C,0.797
14,C33G A57U G68A A69U,≤ 0.5
15,A14U C31U C55U G68A,0.618
16,C29A G50C U64C,≤ 0.5
17,G12A G58C G63A,0.615
18,C5A C22U C30U G68U,≤ 0.5
19,C24G G39C A57G A65G,≤ 0.5
20,U2G G12C C49U,≤ 0.5
21,U2G C55G,0.532
22,C29U C33U A42C,0.774
23,G63A A69U,0.856
24,A14G G18C C30U C34U C61G,≤ 0.5

row,Variant,yeast fitness
1,C27U C31A A45U,0.747
2,G9C U28A,0.708
3,U16G C22G A65U,0.722
4,U19A C27U A57G,0.725
5,A40U G48A U64G,0.631
6,G17A C22U U28C U54G A57C C62U,0.535
7,G9A C11U A36C A57G A65U,≤ 0.5
8,C29A G56C A57G G68U,≤ 0.5
9,C11G C30A A42C C61A,≤ 0.5
10,C34A C60G A70C,≤ 0.5
11,A20G C29U G48C G52A,≤ 0.5
12,G25A C33G A57G G58A U59C A65U,≤ 0.5
13,G52C A65U G67C,≤ 0.5
14,A37C A45U C61U,0.545
15,C46A U64G,0.82
16,U28G C46G C49U,≤ 0.5
17,C29U C31A C46U,0.552
18,G6A C11A A40G G56C,≤ 0.5
19,U26G U53A G56C G63A,≤ 0.5
20,A14U G25A C60G C66G,≤ 0.5
21,U19A C24G C27U C30A U64A A70C,≤ 0.5
22,U16G G39A A45C C61A A69U,≤ 0.5
23,A20G U35A A37G A43U A45C,≤ 0.5
24,U19A C27U G44A,0.781

row,Variant,yeast fitness
1,U26C C29A G67C,≤ 0.5
2,C30A C46G,0.991
3,G10A C30U A43U C55A,≤ 0.5
4,A21C U26A C31U,≤ 0.5
5,G12A A20U A42C,0.692
6,G38C A69U A70C,0.557
7,A14C G68U,0.583
8,U7A C29G G50A U64C,≤ 0.5
9,G25A C29A G38A,≤ 0.5
10,C5G A15U C61U,≤ 0.5
11,C33A U35A C62U,0.617
12,U7G C34A C46G A65C,0.746
13,C5G C29U A37U G38C,≤ 0.5
14,C22G A36G A42G,0.605
15,C5G G9C G58C,≤ 0.5
16,C4G A20G C30G G58A,≤ 0.5
17,G6A U19C,0.99
18,C4A C29U C55U G63A,≤ 0.5
19,A57G A65C,0.919
20,C4A C49U A65U,≤ 0.5
21,C4G C24A A42U U47A C60G,0.62
22,C4G C11A C30G G67A,≤ 0.5
23,U8C G18C G50A C60U,0.546
24,C24U C34U G48C,≤ 0.5

row,Variant,yeast fitness
1,C4A G25C C34U A57C,≤ 0.5
2,A15G A20G C49A C62U G63A,≤ 0.5
3,C31G U32A C60G,≤ 0.5
4,C46U C62A,0.684
5,C29A A65G,0.667
6,A45C U53A,0.727
7,G25C C29G C30U C49G,0.61
8,C5G C27G C29U A45G C49A C66U,≤ 0.5
9,C5U A21U,0.766
10,U8G U26A A43C C49U C55G C60A,≤ 0.5
11,G25C C33A A57U A69U,0.548
12,A57G G58C,1.03
13,G6A A14C A42U G56A G63C,0.511
14,A20U U28A C31U C55G A57C,≤ 0.5
15,C4U C22U,0.76
16,G12A U13C U26C G51A,≤ 0.5
17,G10A G41A C49U U53A,≤ 0.5
18,C4A C22G C29U,0.556
19,C4A U7G C27U A45C,≤ 0.5
20,C4G C33U A37U G38A A42C,≤ 0.5
21,A14C A15C G25C A57C C62G A69G,≤ 0.5
22,C5U A15G A42G G58C G68A,≤ 0.5
23,C29U A37G G48C G67C,≤ 0.5

# Source: the RNAGym collection of RNA variant scans (doi:10.1126/science.aae0568)
